Screening data as filed in PubChem BioAssay.
Shown are actives, neighbours in structure and some others; about 1.3% of the full set was active somewhere.
LYPLA1 counter: blocks human lysophospholipase 1, a PME1 counter-screen; O75608; recombinant LYPLA1, FP-Rh probe fluorescence polarization; inhibition, % at 5.9 µM; 0.16% of 320,000 active;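 active = inhibition above the mean of all tested compounds plus 3 SD, set per campaign, cut at about 14% in these data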;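 also: inhibitors block serine hydrolase probe labeling of LYPLA1 so polarization falls; 0% = enzyme with DMSO and 100% = wells lacking LYPLA1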
LYPLA2 counter: blocks human lysophospholipase 2, a PME1 counter-screen; O95372; recombinant LYPLA2, FP-Rh probe fluorescence polarization; inhibition, % at 5.9 µM; 0.38% of 320,000 active;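 active = inhibition above the screen-wide mean plus 3 SD, limit set per campaign, cut at about 26% in these data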;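 also: 0% = LYPLA2 with DMSO and 100% = wells lacking LYPLA2 enzyme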
Target sequence (O95372 whole entry, looked up): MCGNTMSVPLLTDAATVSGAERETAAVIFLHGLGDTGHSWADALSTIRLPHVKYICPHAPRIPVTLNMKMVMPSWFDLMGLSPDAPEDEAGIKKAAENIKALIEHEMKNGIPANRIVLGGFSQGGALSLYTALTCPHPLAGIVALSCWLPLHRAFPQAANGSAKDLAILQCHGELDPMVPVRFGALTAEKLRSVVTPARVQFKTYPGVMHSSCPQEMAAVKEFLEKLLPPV
Fam108B inh: blocks mouse Fam108B hydrolase in RBBP9 counter-screen. recombinant Fam108B, FP-Rh probe fluorescence polarization. inhibition, % at 9.51 µM. 0.33% of 300,000 active;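 active = inhibition above the screen mean inhibition plus 3 SD, computed separately per campaign, cut at about 18% in these data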;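 also: inhibitors lower polarization as less probe binds the enzyme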
PME-1 primary: blocks human protein phosphatase methylesterase 1 | 0.53% of 320,000 active | inhibition, % at 5.9 µM | Q9Y570 | recombinant PME-1, FP-Rh probe fluorescence polarization | AID 2130;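 active = inhibition above the campaign mean of all compounds plus 3 SD, cut at about 26% in these data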;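 also: competitive labeling of PME-1 active site by serine hydrolase directed probe; 0% = PME-1 with DMSO and 100% = wells lacking PME-1 enzyme; inhibitors block probe labeling so polarization falls and inhibition rises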
Target sequence (Q9Y570 whole entry, looked up): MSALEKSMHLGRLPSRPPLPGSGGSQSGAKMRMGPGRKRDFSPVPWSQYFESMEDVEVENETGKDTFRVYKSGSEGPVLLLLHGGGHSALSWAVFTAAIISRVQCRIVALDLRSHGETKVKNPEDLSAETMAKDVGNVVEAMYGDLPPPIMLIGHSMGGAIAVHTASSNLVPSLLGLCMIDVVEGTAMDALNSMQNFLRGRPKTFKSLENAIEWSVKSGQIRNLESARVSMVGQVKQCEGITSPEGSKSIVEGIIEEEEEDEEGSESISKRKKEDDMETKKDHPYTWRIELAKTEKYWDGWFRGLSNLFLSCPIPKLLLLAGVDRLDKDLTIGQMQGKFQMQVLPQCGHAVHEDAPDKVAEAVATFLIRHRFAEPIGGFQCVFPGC
RBBP9 inh: blocks human serine hydrolase RBBP9; recombinant RBBP9, FP-Rh probe fluorescence polarization; 0.2% of 220,000 active; O75884; inhibition, % at 7.94 µM; AID 1515;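 active = inhibition above the campaign mean of all tested compounds plus 3 SD, cut at about 14% in these data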;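 also: plate controls were DMSO wells with RBBP9 for no effect and wells lacking RBBP9 protein for full effect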
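Measured by: FP readout at 525/598 nm; material: recombinant human RBBP9; also added: Serine-hydrolase probe FP-Rh, 375 nM pre-mixing; medium: Tris buffer pH 8.0, NaCl, Pluronic; replication: one well per compound; doses: one concentration, 7.94 µM nominal, 0.794% DMSO; timing: preincubation 30 min plus labeling 45 min at 25 °C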
PAD4 FP inh: PAD4 (human) enzyme inhibition. recombinant PAD4, RCA probe fluorescence polarization. AID 485272. inhibition, % at 6.36 µM. Q9UM07. 0.41% of 330,000 active;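 active = percent inhibition above a cutoff equal to the mean of all tested compounds plus 3 SD, cut at about 15% in these data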;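 also: 0% = PAD4 with RCA probe and DMSO and 100% = probe without PAD4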
Fam108b inh conf: Fam108b (mouse) hydrolase inhibition, confirmation assay. 44% of 930 active. shares compounds with Fam108B inh. recombinant Fam108b, FP-Rh probe fluorescence polarization. AID 1978. inhibition, % at 9.51 µM;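 active = inhibition above a limit from the primary screen, the mean over all compounds plus 3 SD, cut at about 19% in these data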;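 also: 0% = median of active Fam108b wells and 100% = catalytically dead S170A mutant; inhibitors free the probe so polarization falls as inhibition rises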
Fam108b ABPP HTS: inhibits mouse Fam108b in gel-based ABPP; shares compounds with Fam108B inh; recombinant Fam108b, fluorophosphonate probe; inhibition, % at 20 µM; 44% of 260 active; AID 588649; in the data active = inhibition above about 40%
Active calls of the source: *.

Results for C/C(=N/NC(=O)c1cccs1)c1ccc(N2CCOCC2)cc1 ?
LYPLA1 counter: -1; LYPLA2 counter: 6; Fam108B inh: -2; PME-1 primary: 2; RBBP9 inh: -3; PAD4 FP inh: -5

What do the screens show for `O=C1[C@H]2[C@H](C=CC[C@H]2C(=O)N2CCOCC2)CCN1Cc1ccccc1`?
LYPLA1 counter: 4; LYPLA2 counter: -10; Fam108B inh: 1; PME-1 primary: -4; PAD4 FP inh: -6

How did O=C(NN1C(=O)/C(=C\c2ccc(O)c([N+](=O)[O-])c2)SC1=S)c1ccccc1Cl do in these assays?
LYPLA1 counter: -3; LYPLA2 counter: -3; Fam108B inh: 25*; PME-1 primary: 3; RBBP9 inh: -11; PAD4 FP inh: -11; Fam108b inh conf: 20*

How did N#Cc1c(N2CCCC(O)C2)nc(N)c2c(N)nc3c(c12)CC(=O)N3C12CC3CC(CC(C3)C1)C2 (configuration not stated) do in these assays?
LYPLA1 counter: -3; LYPLA2 counter: 0; Fam108B inh: 19*; PME-1 primary: 11; RBBP9 inh: 1; PAD4 FP inh: 1; Fam108b inh conf: 17

What do the screens show for `O=C(O)c1ccccc1Oc1ccc(Oc2ccccc2)cc1`?
LYPLA1 counter: -4; LYPLA2 counter: -4; Fam108B inh: -1; PME-1 primary: 2; PAD4 FP inh: 0

How did O=c1c2ccccc2sc2ccc(C#CC3(O)CCCCC3)cc12 do in these assays?
LYPLA1 counter: -21; LYPLA2 counter: -30; Fam108B inh: -20; PME-1 primary: -19; PAD4 FP inh: -5

How did Cc1cc(Nc2ccc(Cl)cc2)nc(NCc2ccccc2)n1 do in these assays?
LYPLA1 counter: -5; LYPLA2 counter: -1; Fam108B inh: 34*; PME-1 primary: 14; RBBP9 inh: -7; PAD4 FP inh: -5; Fam108b inh conf: 32*; Fam108b ABPP HTS: 45*

How did Nc1ccccc1SSc1ccccc1N do in these assays?
LYPLA1 counter: 1; LYPLA2 counter: 9; Fam108B inh: 10; PME-1 primary: -3; RBBP9 inh: -11; PAD4 FP inh: 8

How did CC(C)(C)[C@H]1COC(=O)CCC/C=C/C[C@H](CC(=O)N(CCO)Cc2ccccc2)C(=O)N1 do in these assays?
PAD4 FP inh: 10

Results for COC(=O)c1ccc(Cn2nnc3c(=O)[nH]c(C4CCCN(S(=O)(=O)c5ccccc5Cl)C4)nc32)cc1 (configuration not stated) ?
LYPLA1 counter: -1; LYPLA2 counter: -2; Fam108B inh: -2; PME-1 primary: 10; PAD4 FP inh: 0

Results for COC(=O)C1C/C(=N\NS(=O)(=O)c2ccc(C)cc2)c2ccsc2C1 (configuration not stated) ?
LYPLA1 counter: 0; LYPLA2 counter: 3; Fam108B inh: -2; PME-1 primary: 5; RBBP9 inh: -4; PAD4 FP inh: -1

How did COc1ccc2c(Cl)c(C(=O)N/N=C/c3c(C)[nH]c4ccccc34)sc2c1 do in these assays?
LYPLA1 counter: -11; LYPLA2 counter: -11; Fam108B inh: 33*; PME-1 primary: 32*; RBBP9 inh: 3; PAD4 FP inh: -2; Fam108b inh conf: 21*

How did O=C(NCCc1c[nH]c2ccccc12)OCCCCOC(=O)NCCc1c[nH]c2ccccc12 do in these assays?
LYPLA1 counter: -6; LYPLA2 counter: 8; Fam108B inh: 23*; PME-1 primary: 9; PAD4 FP inh: 7; Fam108b inh conf: -3

How did Cc1cccc(NC(=S)N/N=C/c2c[nH]c3ccccc23)c1 do in these assays?
LYPLA1 counter: 0; LYPLA2 counter: 9; Fam108B inh: 22*; PME-1 primary: 39*; RBBP9 inh: 4; PAD4 FP inh: -4; Fam108b inh conf: 16

Results for NC(=O)Nc1ccccc1C(=O)N1CCC(O)(c2ccc(Cl)cc2)CC1 ?
LYPLA1 counter: -3; LYPLA2 counter: -3; Fam108B inh: 43*; PME-1 primary: 6; RBBP9 inh: -4; PAD4 FP inh: 0; Fam108b inh conf: 1

What do the screens show for `C/C(=N\Nc1ccc(C(=O)O)cc1)c1ccc2c(c1)Nc1ccccc1S2`?
LYPLA1 counter: 9; LYPLA2 counter: 12; Fam108B inh: 30*; PME-1 primary: 28*; RBBP9 inh: 6; PAD4 FP inh: 0; Fam108b inh conf: 27*

How did CCOc1ccc(NC(=O)COC(=O)CCC(=O)c2cccs2)cc1 do in these assays?
LYPLA1 counter: 0; LYPLA2 counter: -1; PME-1 primary: 2; PAD4 FP inh: -2

Results for Clc1ccc(-n2cc(COCc3ccccc3)nn2)cc1 ?
LYPLA1 counter: 0; LYPLA2 counter: -4; Fam108B inh: -6; PME-1 primary: -2; RBBP9 inh: 1; PAD4 FP inh: -3

What do the screens show for `Cc1cc(NC(=O)c2ccc3c(c2)C(=O)N(C2CCCCC2)C3=O)no1`?
LYPLA1 counter: -1; LYPLA2 counter: 1; Fam108B inh: -9; PME-1 primary: -3; RBBP9 inh: 1; PAD4 FP inh: -1

How did c1coc(C2Nc3cccc4cccc(c34)N2)c1 do in these assays?
LYPLA1 counter: -8; LYPLA2 counter: -2; Fam108B inh: 22*; PME-1 primary: 8; RBBP9 inh: 2; PAD4 FP inh: -3; Fam108b inh conf: 18*

How did O=C(Nc1ccccc1F)Nc1cccc2ccc(O)cc12 do in these assays?
LYPLA1 counter: -7; LYPLA2 counter: 0; Fam108B inh: 18*; PME-1 primary: 34*; RBBP9 inh: 5; PAD4 FP inh: -18; Fam108b inh conf: 13

Results for O=[N+]([O-])c1ccc(O)c(/C=N\N=C2c3ccccc3-c3ccccc32)c1 ?
LYPLA1 counter: 3; LYPLA2 counter: 2; Fam108B inh: 21*; PME-1 primary: 13; RBBP9 inh: -11; PAD4 FP inh: -1; Fam108b inh conf: 6

What do the screens show for `COc1ccc(-c2csc3nc(-c4ccccc4OC)oc(=O)c23)cc1`?
LYPLA1 counter: 4; LYPLA2 counter: 16; Fam108B inh: 28*; PME-1 primary: -9; RBBP9 inh: 1; PAD4 FP inh: 1; Fam108b inh conf: 52*; Fam108b ABPP HTS: 85*

What do the screens show for `O=C(O)c1ccccc1N=Nc1c(O)[nH]c2ccc([N+](=O)[O-])cc12`?
LYPLA1 counter: 5; LYPLA2 counter: -2; Fam108B inh: 21*; PME-1 primary: 7; PAD4 FP inh: 0; Fam108b inh conf: 14

What do the screens show for `O=C(CN1C(=O)COc2ccccc21)NC1CCCC1`?
LYPLA1 counter: 2; LYPLA2 counter: 5; Fam108B inh: -3; PME-1 primary: -2; PAD4 FP inh: -6
